MrgX1 allo act = human MrgX1 positive allosteric modulation, primary screen; Q96LB2; MrgX1-HEK293, Fluo-4 calcium flux, FDSS; stronger effect = higher value; B-score at 10 µM; 0.63% of 310,000 active; AID 588675;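 active = plate-corrected calcium response at least 3 library SD above typical, normal starting fluorescence, not activating the receptor alone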;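 note: compound read alongside a low EC10 to EC30 dose of BAM8-22 agonist; peak minus trough fluorescence over baseline measured at the second addition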
Target sequence (Q96LB2 whole entry, looked up): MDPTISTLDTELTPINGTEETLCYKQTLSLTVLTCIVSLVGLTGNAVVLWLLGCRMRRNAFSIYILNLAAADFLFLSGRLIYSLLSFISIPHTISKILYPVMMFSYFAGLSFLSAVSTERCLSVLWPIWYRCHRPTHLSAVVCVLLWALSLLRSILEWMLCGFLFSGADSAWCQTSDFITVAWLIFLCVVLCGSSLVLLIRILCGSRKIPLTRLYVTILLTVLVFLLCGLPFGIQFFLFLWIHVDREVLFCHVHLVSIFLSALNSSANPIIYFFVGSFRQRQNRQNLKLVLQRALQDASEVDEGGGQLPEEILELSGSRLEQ
RGS4 inh = inhibitors of human RGS4. P49798. HEK293 M3R/RGS4 inducible, Fluo-4 calcium flux; stronger effect = higher value; triggered by carbachol at its EC20. B-score at 10 µM. 0.45% of 310,000 active;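 active = B-score, a plate-corrected calcium signal, over three deviations above library mean, with baseline fluorescence within five deviations of library mean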;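 note: RGS4 expression induced by doxycycline in cells with stable M3 receptor; B-score is computed from the integrated fluorescence ratio over baseline after carbachol; higher B-score means a larger calcium signal and so more RGS4 inhibition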
Target sequence (P49798 whole entry, looked up): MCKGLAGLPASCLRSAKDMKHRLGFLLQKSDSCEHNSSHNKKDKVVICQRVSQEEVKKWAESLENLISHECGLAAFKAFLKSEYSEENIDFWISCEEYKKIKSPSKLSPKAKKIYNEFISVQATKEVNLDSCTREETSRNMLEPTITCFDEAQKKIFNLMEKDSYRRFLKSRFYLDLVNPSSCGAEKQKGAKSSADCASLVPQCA
MrgX1 agonist = human MrgX1 receptor agonism, primary screen. MrgX1-HEK293 cells, Fluo-4 calcium fluorescence, agonist mode; stronger effect = higher value. Q96LB2. B-score at 10 µM. 0.44% of 310,000 active;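 active = calcium response B-score plate-corrected fluorescence ratio at least 3 library SD, with starting fluorescence B-score inside 5 SD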
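Assay system: MrgX1-expressing HEK293 cells / Amount: fifteen thousand cells per well / Doses: test compound in the initial addition of three / Timing: cells plated overnight, dye loaded 0.5 h 37 °C, 0.5 h room temperature / Technique: kinetic calcium dye fluorescence, Fluo-4 NW / Control set: positive and negative controls per plate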
MrgX1 antag = human MrgX1 receptor antagonism, primary screen. Q96LB2. MRGX1-HEK293 calcium flux, Fluo-4, BAM8-22 antagonism; stronger effect = lower value. B-score at 10 µM. 1.3% of 310,000 active;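 active = calcium-response B-score plate-corrected more than 3 library SD below zero, starting fluorescence within 5 deviations, no agonist response on first addition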;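 note: peak minus trough fluorescence over baseline after final BAM8-22 challenge near maximal dose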
RGS4 pot = RGS4 potentiation or activation | HEK293 M3R/inducible RGS4, carbachol calcium flux Fluo4; stronger effect = lower value | B-score at 10 µM | 0.92% of 310,000 active | AID 463111;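 active = B-score of the integrated calcium signal more than 4 SD below the library mean, with starting fluorescence not abnormally high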;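 note: negative B-score means reduced calcium response which marks RGS4 activation or potentiation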
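Material: Inducible-RGS4 HEK293 cells carrying M3 receptor; also added: carbachol at ECmax as muscarinic agonist stimulus; incubation: compound preincubation 20 min at room temperature before agonist; signal: Fluo4-AM (2 µM) calcium-flux fluorescence, kinetic read; measure: integrated calcium ratio converted to B score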
Hits are given with their value; – = inactive. Only some compounds are listed: those with a hit (about 3.5% of all), similar ones and a draw of the others.

SMILES	MrgX1 allo act	RGS4 inh	MrgX1 agonist	MrgX1 antag	RGS4 pot
CC(C)(C)C(=O)NCCCc1nc2ccccc2n1CCCOc1ccc(Cl)cc1	–	–	–	-5.1	–
Cc1c(C)c2c(C)nn(-c3ccccc3)c2[nH]c1=O	–	–	–	–	–
Nc1c(C(=O)N/N=C/c2cccnc2)oc2nc(-c3ccccc3)cc(-c3ccco3)c12	–	–	–	-6.2	-8.9
CCCCCCCCC(=O)N/N=C/c1ccccn1	–	–	–	–	–
CCOC(=O)/C(C#N)=C(C)/C=C1\Sc2ccccc2N1CC	–	–	–	-5.4	–
Clc1ccc(OCCCCN2CCCCC2)cc1	–	–	–	–	-7.1
CCOC(=O)C1CCN(C(=O)C(=O)Nc2ccc3nc4n(c(=O)c3c2)CCCCC4)CC1	–	–	–	–	–
COc1ccc(S(=O)(=O)Nc2cccc(C)n2)c2ccccc12	–	–	–	–	–
CCC(C)C(NC(=O)OC(C)(C)C)C(=O)NC(Cc1ccccc1)C(=O)OC (stereo not given)	7.3	–	–	–	–
Cc1cccc([C@@H]2[C@@H]3C(=O)N(Cc4ccccc4)C(=O)[C@@H]3[C@]3(Cc4ccc(Cl)cc4)C(=O)N(c4ccccc4)C(=O)N23)c1	–	–	–	-6.6	–
CC(C)(C)C(=O)C(Cl)C(=O)Nc1ccccc1 (stereo not given)	–	45	–	–	–
N#C/C(=C\c1ccc(-c2ccccc2C(=O)O)o1)c1nc2ccccc2[nH]1	–	–	27	–	–
CC(C)c1ccc(-c2csc(NC(=O)c3cccs3)c2C(=O)O)cc1	19	–	–	-6.75	–
O=[N+]([O-])c1ccc(N2CCN(Cc3ccccc3)CC2)s1	–	–	–	-5	–
CCN1CCN(CC(=O)N/N=C/c2cc(Br)cs2)CC1	–	–	–	–	–
COc1ccc(N(C)C(=O)c2ccc3c(Cl)c4c(nc3c2)CCCC4)c(OC)c1	–	–	–	–	-7.1
Cn1c(=O)c([N+](=O)[O-])c(N2CCN(Cc3ccc4c(c3)OCO4)CC2)c2ccccc21	–	–	–	–	-7.3
C[C@@H](C(=O)NCc1c(F)cccc1Cl)N1C(=O)N2CCc3c([nH]c4ccccc34)[C@@]2(C)C1=O	–	–	–	–	–
COc1ccc2cc3cc(C(=O)N4CCN(c5ccccn5)CC4)oc3nc2c1	–	–	–	–	–
CC(=O)Nc1ccc(/C=N/N2C(=O)NC(C)(c3ccc(OC(F)F)cc3)C2=O)cc1 (stereo not given)	–	–	31	–	-7
O=S(Cc1cc(Sc2ccccc2)nc(-c2ccccc2)n1)c1ccccc1 (stereo not given)	10	–	–	–	–
COc1ccc(N2C(=O)CSC2c2ccc3c(c2)OCO3)cc1 (stereo not given)	–	–	–	–	-6.96
Cc1ncc(CO)c(/C=N/NC(=O)c2cc(Br)ccc2O)c1O	–	–	–	–	–
CC12CCC(=O)N1C(C(=O)Nc1nc3ccc(S(C)(=O)=O)cc3s1)CS2 (stereo not given)	–	–	–	–	–
CCOC(=O)c1c(-c2ccccc2)nc2cc(C)ccn12	–	–	–	–	–
SMILES	MrgX1 allo act	RGS4 inh	MrgX1 agonist	MrgX1 antag	RGS4 pot
CC(C)n1nc(C(=O)Nc2nnc(SCc3c(Cl)cccc3Cl)s2)c2ccccc2c1=O	–	–	–	-6.2	–
Cn1cccc1/C=C1\SC(=O)N(c2ccc(O)cc2)C1=O	–	–	–	–	–
COc1ccc(NC(=O)CC(NCc2ccccn2)C(=O)O)cc1 (stereo not given)	–	–	–	–	–
CS(=O)(=O)c1ccc2nc(NC(=O)CN3C(=O)NC4(CCCC4)C3=O)sc2c1	–	–	–	–	–
COc1ccccc1C1C=C(c2ccc(C)cc2)Nc2nnnn21 (stereo not given)	–	–	–	–	–
CC(Nc1nc(-c2cccnc2)nc2ccccc12)c1ccc(F)cc1 (stereo not given)	–	–	–	–	-7.1
CCCCCCCC[n+]1cccc2c3ccccc3ccc21	–	–	–	–	-9.9
COc1ccc(C(=O)CSc2cc(C)[nH]c(=O)n2)cc1	–	–	–	–	–
COc1ccccc1NC(=O)C(Sc1ccccc1)c1ccccc1 (stereo not given)	–	–	–	–	–
Cc1cccn2c(=O)c(C(=O)NC3CC(C)CC(C)(C)C3)c(O)nc12 (stereo not given)	–	–	–	–	-7.2
COc1ccc2c(c1)Cc1sc(NC(C)=O)nc1-2	–	–	–	–	–
COc1ccc(C(=O)CCN2CCN(c3ccc(OC)cc3)CC2)cc1	–	–	–	–	–
O=C(O)c1ccccc1-c1ccc(/C=C2\SC(=O)N(c3ccccc3)C2=O)o1	–	–	–	–	–
CCC(=O)CCC(=O)c1ccc2ccccc2c1	–	–	–	–	–
CC1CC(C)CN(C(=O)c2ccccc2Nc2ccc(SC(F)F)cc2)C1 (stereo not given)	–	–	–	–	-7.4
O=C(Nc1cc(C(F)(F)F)cc(C(F)(F)F)c1)Nc1cnn(-c2ccc([N+](=O)[O-])cc2)c1C(F)(F)F	–	–	–	-7	–
Cc1n[nH]c(=O)nc1N/N=C/c1ccco1	–	–	–	–	–
CC(NC(=O)COc1ccc(/C=N/NC(=O)CO)cc1)c1ccccc1 (stereo not given)	–	–	–	–	–
Oc1cccc(Nc2nc(NCC3CCCO3)c3ccccc3n2)c1 (stereo not given)	–	–	–	–	–
CCc1c(O)c(-c2ccccc2)c(=O)n(-c2ccccn2)c1-c1ccccc1	–	–	–	–	–
CCCC1=NN2C(=N)/C(=C\c3ccc(SCc4ccco4)o3)C(=O)N=C2S1	–	–	31	–	–
Cc1cc(S(=O)(=O)N2CCC3(CC2)OCCO3)c(C)cc1Cl	–	–	–	–	–
CN(C1CCCCC1)S(=O)(=O)c1ccc2c(c1)c(=O)c(C(=O)NCCN1CCCC1)cn2C	–	–	–	-4.6	–
Cc1cc2nc(=O)c(/C=C3\C=Nc4ccccc43)c(N)n2o1	–	–	–	–	–
CC(=O)N1CCc2cc(S(=O)(=O)CCC(=O)NCc3ccc(F)cc3)ccc21	–	–	–	–	–
O=C1S/C(=C/c2ccc(N3CCOCC3)o2)C(=O)N1Cc1c(F)cccc1Cl	9.41	–	–	–	–
Cc1onc(-c2c(F)cccc2Cl)c1C(=O)NCc1ccc2c(c1)OCO2	–	–	–	–	-7.4
CC1CCN(CC(=O)Nc2ccccc2Sc2ccccc2)CC1	–	–	–	–	-7.4
CCCCn1c(SCc2cccc([N+](=O)[O-])c2)nc2ccsc2c1=O	–	–	–	–	-8.1
C(=C\c1ccc2ccccc2n1)/c1ccccc1	–	–	–	–	–

Screening results: PubChem BioAssay, Johns Hopkins Ion Channel Center
